Measurements taken from ChEMBL document CHEMBL3526127, “Absorption, elimination, and metabolism of CS-1036, a novel α-amylase inhibitor in rats and monkeys, and the relationship between gastrointestinal distribution and suppression of glucose absorption” (Drug Metab Dispos, 2013).
One block for each molecule: values may come before it.

Columns and labels:
[1] = system: Stomach; experiment: Drug distribution in stomach of F344 rat treated with [14C]CS-1036 at 1 mg/kg, po administered as single dose after 2 to 8 hrs by scintillation counting method; type: ADME, organism-based; set-up: dose 1 mg/kg, route oral; conditions: in vivo
[2] = system: Intestine; experiment: Drug distribution in intestine of F344 rat treated with [14C]CS-1036 at 1 mg/kg, po administered as single dose after 2 to 8 hrs by scintillation counting method; type: ADME, organism-based; set-up: dose 1 mg/kg, route oral; conditions: in vivo
[3] = Drug distribution in cecum of F344 rat treated with [14C]CS-1036 at 1 mg/kg, po administered as single dose after 6 to 8 hrs by scintillation counting method; type: ADME, organism-based, Caecum; set-up: dose 1 mg/kg, route oral; conditions: in vivo
[4] = Drug level in feces of F344 rat treated with [14C]CS-1036 by LC-MS/MS method; type: ADME, tissue-based; conditions: in vivo
[5] = Drug level in anaerobic culture broth of F344 rat cecal content treated with [14C]CS-1036 at 63.5 uCi/ml after 24 hrs at 35 degC by LC-MS/MS method; type: ADME; conditions: in vitro
[6] = Drug level in anaerobic culture broth of human feces derived anaerobic culture broth treated with [14C]CS-1036 at 63.5 uCi/ml after 24 hrs at 35 degC by LC-MS/MS method; type: ADME, tissue-based
[7] = Drug excretion in feces of cynomolgus monkey treated with [14C]CS-1036 at 3 mg/kg, po administered as single dose after 48 hrs by scintillation counting method; conditions: in vivo
[8] = Drug level in anaerobic culture broth of monkey feces derived anaerobic culture broth treated with [14C]CS-1036 at 63.5 uCi/ml after 24 hrs at 35 degC by LC-MS/MS method; conditions: cynomolgus monkey, in vivo
[9] = system: Rattus norvegicus; experiment: Drug level in F344 rat treated with 0.3 mg/kg, po CS-1036 administered as single dose assessed as ratio of molar based AUClast by LC-MS/MS method relative to CS-1036; type: ADME, organism-based; set-up: dose 0.3 mg/kg, route oral; conditions: in vivo
[10] = system: Rattus norvegicus; experiment: Drug level in F344 rat treated with 1 mg/kg, po CS-1036 administered as single dose assessed as ratio of molar based AUClast by LC-MS/MS method relative to CS-1036; type: ADME, organism-based; set-up: dose 1 mg/kg, route oral; conditions: in vivo
[11] = system: Rattus norvegicus; experiment: Drug level in F344 rat treated with 3 mg/kg, po CS-1036 administered as single dose assessed as ratio of molar based AUClast by LC-MS/MS method relative to CS-1036; type: ADME, organism-based; set-up: dose 3 mg/kg, route oral; conditions: in vivo
[12] = system: Rattus norvegicus; experiment: Drug level in F344 rat treated with 10 mg/kg, po CS-1036 administered as single dose assessed as ratio of molar based AUClast by LC-MS/MS method relative to CS-1036; type: ADME, organism-based; set-up: dose 10 mg/kg, route oral; conditions: in vivo
[13] = system: Cynomolgus monkey; experiment: Drug level in cynomolgus monkey treated with 1 mg/kg, po CS-1036 administered as single dose assessed as ratio of molar based AUClast by LC-MS/MS method relative to CS-1036; type: ADME, organism-based, Macaca fascicularis; set-up: dose 1 mg/kg, route oral; conditions: in vivo
[14] = system: Cynomolgus monkey; experiment: Drug level in cynomolgus monkey treated with 3 mg/kg, po CS-1036 administered as single dose assessed as ratio of molar based AUClast by LC-MS/MS method relative to CS-1036; type: ADME, organism-based, Macaca fascicularis; set-up: dose 3 mg/kg, route oral; conditions: in vivo
[15] = system: Cynomolgus monkey; experiment: Drug level in cynomolgus monkey treated with 10 mg/kg, po CS-1036 administered as single dose assessed as ratio of molar based AUClast by LC-MS/MS method relative to CS-1036; type: ADME, organism-based, Macaca fascicularis; set-up: dose 10 mg/kg, route oral; conditions: in vivo
[16] = Drug excretion in urine of F344 rat treated with [14C]CS-1036 at 1 mg/kg, po administered as single dose after 24 hrs by scintillation counting method; type: ADME, organism-based; set-up: dose 1 mg/kg, route oral; conditions: in vivo
[17] = Drug distribution in cecum of F344 rat treated with [14C]CS-1036 at 1 mg/kg, po administered as single dose by scintillation counting method; type: ADME, organism-based, Caecum; set-up: dose 1 mg/kg, route oral; conditions: in vivo, TDE = time-dependent effect
Procedure, shortened: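 [14C]-labelled drug (1 mg/kg, 42.4 µCi/kg) was given orally to fasted F344 rats (148–168 g, n = 3). Contents of stomach, duodenum+jejunum, ileum and cecum were washed out with water at 0.5–8 h, homogenized, solubilized and counted by liquid scintillation. Results are % of dose, mean ± S.D.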

[18] = Drug distribution in cecum of F344 rat treated with [14C]CS-1036 at 1 mg/kg, po administered as single dose after 8 hrs by scintillation counting method; type: ADME, organism-based, Caecum; set-up: dose 1 mg/kg, route oral; conditions: in vivo
[19] = organism: Mus musculus; experiment: Inhibition of glycogen phosphorylase in ob/ob mouse; type: functional, organism-based
[20] = Oral bioavailability in rat at 10 mg/kg; type: ADME, organism-based; conditions: in vivo
[21] = Cmax in rat at 10 mg/kg, po; type: ADME, organism-based; set-up: dose 10 mg/kg, route oral; conditions: in vivo
[22] = Drug level in urine of F344 rat treated with [14C]CS-1036 by LC-MS/MS method; type: ADME, tissue-based; conditions: in vivo
[23] = Drug level in urine of po dosed F344 rat treated with [14C]CS-1036 by LC-MS/MS method; type: ADME, organism-based; conditions: in vivo
[24] = system: Rattus norvegicus; experiment: Drug level in F344 rat treated with 3 mg/kg, iv CS-1036 administered as single dose assessed as ratio of molar based AUClast by LC-MS/MS method relative to CS-1036; type: ADME, organism-based; set-up: dose 3 mg/kg, route intravenous; conditions: in vivo
[25] = system: Rattus norvegicus; experiment: Drug level in F344 rat treated with 10 mg/kg, iv CS-1036 administered as single dose assessed as ratio of molar based AUClast by LC-MS/MS method relative to CS-1036; type: ADME, organism-based; set-up: dose 10 mg/kg, route intravenous; conditions: in vivo
[26] = Drug level in urine of po dosed monkey treated with [14C]CS-1036 by LC-MS/MS method; conditions: cynomolgus monkey, in vivo
[27] = Drug excretion in urine of cynomolgus monkey treated with [14C]CS-1036 at 3 mg/kg, po administered as single dose after 48 hrs by scintillation counting method; conditions: in vivo
[28] = Drug metabolism in anaerobic culture broth of F344 rat cecal content assessed as N-acetyl [14C]CS-1036 formation at 63.5 uCi/ml after 24 hrs at 35 degC by LC-MS/MS method; type: ADME

Drug metabolism [1]: metabolite_not_detected | Drug metabolism [2]: metabolite_not_detected | Drug uptake [3]: 1.7% | Drug metabolism [4]: metabolite_detected | Drug metabolism [5]: metabolite_detected | Drug metabolism [6]: metabolite_detected | Drug excretion [7]: 17.8% | Drug metabolism [8]: metabolite_detected
Compound: CC(=O)N1C[C@@H](O)[C@H](O)[C@H]1CO

Drug uptake [9]: 22.1% | Drug uptake [10]: 73.4% | Drug uptake [11]: 49.9% | Drug uptake [12]: 32.2% | Drug uptake [13]: 60.8% | Drug uptake [14]: 83.5% | Drug uptake [15]: 62.5% | Drug excretion [16]: 5.3% | Drug uptake [1]: < 1% | Drug uptake [2]: < 1% | Drug uptake [17]: tde | Drug uptake [18]: 7.1% | Ki [19]: 0.392 µM | bioavailability [20]: 89% | Cmax [21]: < 300 nM | Drug metabolism [22]: metabolite_detected | Drug metabolism [4]: metabolite_detected | Drug metabolism [5]: metabolite_detected | Drug metabolism [6]: metabolite_detected | Drug metabolism [23]: metabolite_detected | Drug uptake [24]: 0.00672% | Drug uptake [25]: 0.0172% | Drug metabolism [26]: metabolite_detected | Drug excretion [27]: 2.2% | Drug excretion [7]: 9.7% | Drug metabolism [8]: metabolite_detected
Compound: OC[C@H]1NC[C@@H](O)[C@@H]1O

Drug metabolism [5]: metabolite_detected | Drug metabolism [28]: metabolite_detected
Compound: CC(=O)N1C[C@@H](O)[C@H](O[C@H]2O[C@H](CO)[C@@H](O[C@@H]3O[C@H](C)[C@@H](O)[C@H](O)[C@H]3O)[C@H](O)[C@H]2O)[C@H]1CO
